Most compounds without a hit are left out; they make up all but 2.1% or so of the library.
Runt-CBFb FRET – inhibitors of human RUNX1 Runt domain binding to CBFb. Q01196+Q13951. Cerulean-Runt/Venus-CBFb FRET ratio 530/480, 1 h. inhibition, % at 20 µM. 220,000 compounds, 0.46% hits;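 active means inhibition over about 50% at 20 µM in the single-dose screen, limit read from the data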;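 further: 0% = DMSO wells and 100% = excess unlabeled CBFb competitor control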
Target sequence (Q01196 whole entry, looked up, the tested form may be a part): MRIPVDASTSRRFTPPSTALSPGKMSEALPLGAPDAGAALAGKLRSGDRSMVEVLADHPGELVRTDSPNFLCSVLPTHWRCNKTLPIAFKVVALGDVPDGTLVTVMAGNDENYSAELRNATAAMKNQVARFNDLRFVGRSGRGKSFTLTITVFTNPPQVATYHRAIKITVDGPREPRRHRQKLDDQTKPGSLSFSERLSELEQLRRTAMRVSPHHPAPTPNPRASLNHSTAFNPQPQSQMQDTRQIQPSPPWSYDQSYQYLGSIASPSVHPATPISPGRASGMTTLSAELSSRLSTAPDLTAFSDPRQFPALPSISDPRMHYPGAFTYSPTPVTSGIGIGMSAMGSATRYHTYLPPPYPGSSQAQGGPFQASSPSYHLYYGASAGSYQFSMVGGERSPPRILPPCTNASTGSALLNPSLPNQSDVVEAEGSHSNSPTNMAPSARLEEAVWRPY
Target sequence (Q13951 whole entry, looked up, the tested form may be a part): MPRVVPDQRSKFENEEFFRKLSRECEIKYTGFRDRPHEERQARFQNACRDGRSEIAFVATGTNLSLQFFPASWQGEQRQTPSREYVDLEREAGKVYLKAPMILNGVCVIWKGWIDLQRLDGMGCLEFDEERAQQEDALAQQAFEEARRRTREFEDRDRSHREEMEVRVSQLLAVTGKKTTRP
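Schedule: protein complex preformed 1 h, compound exposure 1 h, room temperature, dark; test system: Cerulean-labeled Runt domain protein; amount: 100 nM per protein; buffer or medium: Tris 50 mM pH 7.5, KCl, K2SO4, 0.01% BSA; read-out: loss of energy transfer signal; detection: FRET fluorescence; controls: 5 µM unlabeled CBFb as full-inhibition high control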
RanGTP-Impb inh – disruptors of Ran-importin-beta complex formation – biochemical, FRET, CFP-Ran, YFP-importin-beta, homogeneous, primary screen | inhibition, % (no concentration beside the values) | cell-free CFP-Ran/YFP-importin-beta FRET ratio | AID 2216 | 300,000 compounds, 1.1% hits;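 active means more than half of the replicate wells show a fall in the fluorescence ratio signal beyond about 16%, limit read from the data, passing the limit was not always enough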;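 further: 0% = DMSO wells and 100% = Ran loaded with GDP instead of GTP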
Hck-Nef inh – human Hck-Nef kinase inhibition; 220,000 compounds, 0.68% hits; Recombinant Hck-YEEI plus Nef, Z-Lyte FRET kinase assay; inhibition, % at 20 µM; AID 463187; P08631;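 active means Hck-Nef kinase inhibition above about 50%, limit read from the data; inactive means inhibition below that limit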;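 further: 0% = DMSO with Hck plus Nef and 100% = Hck alone without Nef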
Runt-SMMHC FRET – Runt domain-CBFb-SMMHC interaction inhibition; Q01196+Q13951; Cerulean-Runt/Venus-CBFb-SMMHC FRET ratio 530/480, 1 h; inhibition, % at 20 µM; 220,000 compounds, 0.74% hits;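 active means mean inhibition across duplicate retests at 20 µM reaching about 50%, limit read from the data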;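 further: 0% = DMSO wells and 100% = wells with excess untagged CBFb-SMMHC; inhibitors lower the FRET ratio by blocking Runt binding to CBFb-SMMHC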
L929 necroptosis – L929 zVAD cell death inhibition; L929 zVAD necroptosis rescue, ATP luminescence, 24 h; with zVAD 60 µM; 220,000 compounds, 0.38% hits; viability rescue, % at 10 µM;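 active means activation, scaled between plate controls, above about 75%, limit read from the data; inactive means activation under that limit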;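 further: 0% = zVAD with DMSO and 100% = DMSO alone without zVAD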
TNF necrop inh – TNF-alpha cell death inhibition in Jurkat FADD-/- cells; AID 463075; Jurkat FADD-/- TNF necroptosis rescue, ATP luminescence, 24 h; 0 = TNF only, 100 = no-TNF cells; activation (protection from cell death), % at 10 µM; 220,000 compounds, 0.068% hits;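 active means activation, meaning protection from cell death, of at least 50% relative to plate controls; inactive means activation below 50%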;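 further: necroptosis triggered by 40 ng/mL TNF-alpha added together with compound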
zVAD necrop conf – confirmed blocker of zVAD induced death in L929 cells | L929 zVAD-induced necroptosis rescue, ATP luminescence, 24 h | shares compounds with L929 necroptosis | AID 463117 | activation (protection from necroptosis), % at 10 µM | 760 compounds, 16% hits;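 active means mean protection from necroptosis of at least 50% over duplicate tests; inactive means mean protection below 50%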;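 further: 0% = cells with zVAD alone and 100% = vehicle cells without zVAD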
* hit, by the source's call.

Screening C=CCCOc1ccccc1C(N)=O returned Runt-CBFb FRET 1, RanGTP-Impb inh 3, Hck-Nef inh 20, Runt-SMMHC FRET 1, L929 necroptosis 2 and TNF necrop inh 6.
`COc1cc(OC)c(C2=NOC(C(=O)N3CCN(C(=O)c4ccco4)CC3)C2)cc1Cl` (stereo unspecified) gave Runt-CBFb FRET 0, RanGTP-Impb inh 5, Hck-Nef inh 19, Runt-SMMHC FRET 0, L929 necroptosis 83*, TNF necrop inh 1 and zVAD necrop conf 1.
Screening CCCC(=O)Nc1nc2ccc3nc(C)sc3c2s1 returned Runt-CBFb FRET -1, RanGTP-Impb inh -1, Hck-Nef inh 1, Runt-SMMHC FRET -4, L929 necroptosis 91*, TNF necrop inh 5 and zVAD necrop conf 0.
`O=C(CN(C(=O)c1csnn1)c1ccc(F)cc1)NCc1ccc2c(c1)OCO2` gave RanGTP-Impb inh 0.
`CC(=O)C1=C(C)OC(N)=C(C#N)C1c1cccc2ccccc12` (stereo unspecified) gave Runt-CBFb FRET 6, RanGTP-Impb inh 0, Hck-Nef inh 3, Runt-SMMHC FRET -3, L929 necroptosis -1 and TNF necrop inh -5.
N#C/C(=C/c1ccc(N2CCCCC2)o1)C(=O)Nc1ccc(Cl)cc1 was read as Runt-CBFb FRET 24, RanGTP-Impb inh 8, Hck-Nef inh -1, Runt-SMMHC FRET -43, L929 necroptosis 0 and TNF necrop inh -3.
`Cc1cc(C)nc(SCC(=O)c2c(N)n(C)c(=O)n(C)c2=O)n1` gave Runt-CBFb FRET 0, RanGTP-Impb inh 5, Hck-Nef inh -19, Runt-SMMHC FRET -1, L929 necroptosis 76*, TNF necrop inh -3 and zVAD necrop conf 0.
`O=C(O)CCCN1C(=O)C2C3CC(C2C1=O)C1C(c2ccccc2)c2sc(=O)n(-c4ccccc4)c2SC31` (stereo unspecified) gave Runt-CBFb FRET -3, RanGTP-Impb inh -3, Hck-Nef inh 10, Runt-SMMHC FRET -6, L929 necroptosis 0 and TNF necrop inh -2.
CCOC(=O)c1c(NC(=O)C2CC2)sc(C)c1CC was read as Runt-CBFb FRET -2, RanGTP-Impb inh 0, Hck-Nef inh 4, Runt-SMMHC FRET -8, L929 necroptosis 1 and TNF necrop inh 1.
CC1(C)CC(=O)C2=C(C1)Oc1nc3ccccc3cc1C2C(C#N)C#N (stereo unspecified) was read as Runt-CBFb FRET 0, RanGTP-Impb inh -2, Hck-Nef inh 1, Runt-SMMHC FRET -1, L929 necroptosis 90*, TNF necrop inh -12 and zVAD necrop conf 2.
`COC(=O)c1ccc(NC(=O)c2cccc(C)c2[N+](=O)[O-])cc1` gave Runt-CBFb FRET 2, RanGTP-Impb inh 1, Hck-Nef inh 21, Runt-SMMHC FRET -5, L929 necroptosis 85*, TNF necrop inh 4 and zVAD necrop conf 3.
For O=C(Nc1nccs1)c1ccc(CSc2nnnn2-c2ccccc2)cc1 the results were Runt-CBFb FRET 4, RanGTP-Impb inh 1, Hck-Nef inh 2, Runt-SMMHC FRET -1, L929 necroptosis 87*, TNF necrop inh 14 and zVAD necrop conf 89*.
Screening Cc1ccc(/C=N\Nc2nc3ccc(Cl)cc3[nH]2)o1 returned Runt-CBFb FRET 1, RanGTP-Impb inh inconclusive, Hck-Nef inh 0, Runt-SMMHC FRET 2, L929 necroptosis 86*, TNF necrop inh 9 and zVAD necrop conf 78*.
Screening CSCC[C@H](NC(=O)C1CCC(CNC(=O)[C@@H]2CCCN2C(=O)OC(C)(C)C)CC1)C(=O)O (stereo partly specified) returned RanGTP-Impb inh 3.
Screening CC(C)OC(=O)N(C)c1ccc(C(O)(C(F)(F)F)C(F)(F)F)cc1 returned Runt-CBFb FRET -3, RanGTP-Impb inh 4, Hck-Nef inh -2, Runt-SMMHC FRET -3, L929 necroptosis 77*, TNF necrop inh -2 and zVAD necrop conf 9.
`CCn1nccc1C(=O)Nc1nccs1` gave Runt-CBFb FRET 0, Hck-Nef inh 2, Runt-SMMHC FRET 1, L929 necroptosis 85*, TNF necrop inh 4 and zVAD necrop conf 37.
